In ChEMBL document CHEMBL1135457 (J Med Chem, 2002):

How the values were obtained:
[1] = biological target: T1, Androgen receptor (Homo sapiens, UniProt P10275); assay: Displacement of [3H]DHT from human Androgen receptor
T1 sequence (P10275 whole entry): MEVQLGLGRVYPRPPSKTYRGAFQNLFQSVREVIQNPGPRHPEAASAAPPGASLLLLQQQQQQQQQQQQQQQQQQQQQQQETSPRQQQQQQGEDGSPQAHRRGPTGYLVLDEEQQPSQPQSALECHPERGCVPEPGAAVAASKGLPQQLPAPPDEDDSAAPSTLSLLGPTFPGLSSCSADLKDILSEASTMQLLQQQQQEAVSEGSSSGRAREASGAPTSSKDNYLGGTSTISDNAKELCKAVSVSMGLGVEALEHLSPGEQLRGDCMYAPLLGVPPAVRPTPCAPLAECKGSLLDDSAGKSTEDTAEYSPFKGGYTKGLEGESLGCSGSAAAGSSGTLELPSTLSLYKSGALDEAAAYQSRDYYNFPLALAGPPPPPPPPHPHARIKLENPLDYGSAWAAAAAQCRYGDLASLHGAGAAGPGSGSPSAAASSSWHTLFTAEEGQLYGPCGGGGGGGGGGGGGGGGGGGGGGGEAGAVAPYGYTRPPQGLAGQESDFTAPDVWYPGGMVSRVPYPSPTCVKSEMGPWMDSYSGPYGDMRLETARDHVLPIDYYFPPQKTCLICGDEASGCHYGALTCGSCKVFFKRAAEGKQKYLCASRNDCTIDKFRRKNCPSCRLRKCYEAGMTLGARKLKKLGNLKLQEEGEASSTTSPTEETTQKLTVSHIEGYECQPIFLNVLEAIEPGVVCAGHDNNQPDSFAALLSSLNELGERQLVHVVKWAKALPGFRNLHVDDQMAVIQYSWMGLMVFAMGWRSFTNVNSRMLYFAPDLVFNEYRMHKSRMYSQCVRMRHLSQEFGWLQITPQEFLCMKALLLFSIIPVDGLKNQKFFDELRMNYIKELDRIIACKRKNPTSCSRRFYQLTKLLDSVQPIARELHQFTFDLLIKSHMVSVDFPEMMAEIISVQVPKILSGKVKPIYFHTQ
In short: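 Whole-cell extract of Sf9 cells infected with baculovirus expressing human AR (MOI 2, harvested 48 h), sonicated in pH 7.2 HEPES/molybdate/glycerol buffer. Extract bound to hydroxylapatite with 1 nM [3H]DHT and compound (0.01 nM–30 μM) in triplicate, 1 h, 4 °C. Nonspecific binding from 10 μM unlabeled DHT. Filtration, scintillation counting, sigmoidal IC50, Cheng–Prusoff Ki (Kd 0.4 nM).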

[2] = biological target: T2, Estrogen receptor (Homo sapiens, UniProt P03372); assay: Displacement of radioligand from human Estrogen receptor alpha
T2 sequence (P03372 whole entry): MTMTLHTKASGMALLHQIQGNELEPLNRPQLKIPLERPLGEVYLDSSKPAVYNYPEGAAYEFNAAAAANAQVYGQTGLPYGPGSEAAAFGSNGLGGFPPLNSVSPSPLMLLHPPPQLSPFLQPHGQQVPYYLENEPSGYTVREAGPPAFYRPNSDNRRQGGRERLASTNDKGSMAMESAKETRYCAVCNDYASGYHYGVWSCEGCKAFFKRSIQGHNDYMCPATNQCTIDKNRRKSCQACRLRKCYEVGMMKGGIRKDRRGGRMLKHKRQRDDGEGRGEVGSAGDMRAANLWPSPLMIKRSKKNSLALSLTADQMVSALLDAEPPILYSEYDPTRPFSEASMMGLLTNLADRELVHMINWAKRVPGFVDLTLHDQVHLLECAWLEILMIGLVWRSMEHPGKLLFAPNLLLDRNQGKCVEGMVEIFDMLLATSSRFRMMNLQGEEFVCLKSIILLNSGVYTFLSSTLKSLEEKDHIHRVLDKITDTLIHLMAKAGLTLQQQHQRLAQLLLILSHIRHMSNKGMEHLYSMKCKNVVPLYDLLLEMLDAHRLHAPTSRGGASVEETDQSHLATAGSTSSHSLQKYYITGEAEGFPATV

[3] = biological target: T3, Progesterone receptor (Homo sapiens) (UniProt P06401); assay: Displacement of 10 nM [3H]dexamethasone from human Progesterone receptor, percent inhibition at 10 uM
T3 sequence (whole entry): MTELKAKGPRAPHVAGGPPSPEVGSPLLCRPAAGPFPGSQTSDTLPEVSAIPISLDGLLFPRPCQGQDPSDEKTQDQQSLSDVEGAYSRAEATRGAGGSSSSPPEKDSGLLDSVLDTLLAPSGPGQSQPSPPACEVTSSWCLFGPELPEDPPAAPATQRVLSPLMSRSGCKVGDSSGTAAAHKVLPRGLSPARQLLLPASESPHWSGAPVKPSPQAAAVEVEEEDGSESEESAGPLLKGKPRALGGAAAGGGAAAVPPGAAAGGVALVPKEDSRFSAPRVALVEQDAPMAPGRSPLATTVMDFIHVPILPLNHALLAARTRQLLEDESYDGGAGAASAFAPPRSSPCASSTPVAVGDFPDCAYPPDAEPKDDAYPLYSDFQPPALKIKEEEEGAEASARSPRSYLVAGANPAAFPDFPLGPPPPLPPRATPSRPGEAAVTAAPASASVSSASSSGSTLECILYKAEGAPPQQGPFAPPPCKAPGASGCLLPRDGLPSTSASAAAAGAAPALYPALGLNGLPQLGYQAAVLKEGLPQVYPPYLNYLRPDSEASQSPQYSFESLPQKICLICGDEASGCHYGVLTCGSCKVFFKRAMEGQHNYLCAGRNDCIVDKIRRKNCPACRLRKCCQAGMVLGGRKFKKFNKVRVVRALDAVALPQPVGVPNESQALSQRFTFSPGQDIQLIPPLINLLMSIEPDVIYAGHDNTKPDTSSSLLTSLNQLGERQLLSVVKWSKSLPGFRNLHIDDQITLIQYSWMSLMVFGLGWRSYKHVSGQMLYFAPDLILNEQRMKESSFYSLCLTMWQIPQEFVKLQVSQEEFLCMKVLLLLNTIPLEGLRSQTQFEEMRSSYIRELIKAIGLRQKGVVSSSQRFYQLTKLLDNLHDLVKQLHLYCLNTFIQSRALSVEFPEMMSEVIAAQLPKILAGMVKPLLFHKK

## CC#C[C@@]1(O)CC[C@@]2(Cc3ccccc3)c3ccc(O)cc3CC[C@@H]2C1
[1]
  Ki: 0.65 µM

## CC#C[C@]1(O)CCC2C3CCC4=CC(=O)CC[C@]4(Cc4ccc(C)cc4)C3=CC[C@@]21C (stereo partly drawn)
[2]
  Ki: > 10 µM
[3]
  inhibition: 30%
